Shown are actives, neighbours in structure and some others; about 8.8% of the full set was active somewhere.
M1 antag: blocks the rat M1 muscarinic receptor response to acetylcholine; P08482; CHO-M1 cells, Fluo-4 calcium, ACh EC80 antagonist mode; hits give low values; B-score at 10 µM; 64,000 compounds, 3.4% hits; AID 628;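 active = calcium fluorescence response, raw or row-and-column corrected B-score, differing from the plate sample mean either way at a set confidence level, mostly lower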
S1P1 ag pot: activates or potentiates agonism at human S1P1 receptor | AID 449 | S1P1 CRE-bla cells, forskolin, beta-lactamase FRET, potentiator mode; S1P1 agonist co-added at EC20, 2 nM; 100% = saturating reference agonist, 0% = basal | 56,000 compounds, 0.57% hits | P21453 | activation, % at 9.5 µM;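 active = activation above a cutoff set at the mean activation of all tested compounds plus 3 SD, cut at about 54% in these data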;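 also: forskolin at 4 µM as EC80 and the EC20 agonist is SEW2871; 100% = SEW2871 at its EC100 plus forskolin at EC80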
M1 agonist: M1 muscarinic receptor agonism; 64,000 compounds, 3% hits; CHO-M1 cells, Fluo-4 calcium fluorescence, agonist mode; hits give high values; AID 626; B-score at 10 µM;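 active = fluorescence rise, raw or as B-score row- and column-corrected plate score, outside the 99.7% band of its plate's samples, either direction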
RORA act: activates the human nuclear receptor RORA | P35398 | CHO-K1 Gal4-RORA LBD luciferase reporter, luminescence; percent increase over mock-subtracted basal signal | activation, % at 10 µM | 65,000 compounds, 1.5% hits;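 active = activation above the mean of all tested compounds plus 3 SD, cut at about 49% in these data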;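 also: 0% = DMSO-treated RORA cells and 100% = added signal equal to DMSO minus mock-transfected cells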
SF1 activator: activates the human nuclear receptor SF-1. Q13285. CHO-K1 Gal4-SF-1 LBD luciferase reporter; % increase over DMSO SF-1-specific signal. activation, % at 10 µM. 65,000 compounds, 1.9% hits. AID 522;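 active = activation above the mean activation of all tested compounds plus 3 SD, cut at about 50% in these data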
Target sequence (Q13285 whole entry, looked up, the tested form may be a part): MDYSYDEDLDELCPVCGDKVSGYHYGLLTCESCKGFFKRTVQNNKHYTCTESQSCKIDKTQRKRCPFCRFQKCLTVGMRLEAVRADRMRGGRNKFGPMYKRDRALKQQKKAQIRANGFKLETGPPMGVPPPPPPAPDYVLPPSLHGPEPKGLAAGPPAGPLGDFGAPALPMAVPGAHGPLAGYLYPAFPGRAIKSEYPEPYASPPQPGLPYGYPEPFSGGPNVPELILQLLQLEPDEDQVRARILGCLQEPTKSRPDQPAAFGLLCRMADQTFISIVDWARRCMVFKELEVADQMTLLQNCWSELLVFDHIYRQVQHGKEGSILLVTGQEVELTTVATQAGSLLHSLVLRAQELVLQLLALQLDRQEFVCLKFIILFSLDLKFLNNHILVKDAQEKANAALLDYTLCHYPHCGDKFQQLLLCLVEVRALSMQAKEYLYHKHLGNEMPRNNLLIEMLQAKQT
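Assay system: CHO-K1 cells co-transfected with Gal4 DBD–human SF-1 LBD, 5xGal4 luciferase reporter; doses: 10 µM only; incubation: 20 h compound exposure at 37 °C after 1 h cell settling; signal: luciferase light emission; evaluation: percent activation versus DMSO; repeats: one test per compound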
S1P3 agonist: agonists of human S1P3 receptor; 60,000 compounds, 0.1% hits; S1P3 NFAT-BLA reporter cells, agonism, FRET ratio; relative to 1 µM S1P, basal subtracted; Q99500; activation, % at 4.5 µM;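 active = activation above the screen-wide mean plus 3 SD, cut at about 4.5% in these data, passing the limit was not always enough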
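Material: Human S1P3 NFAT-BLA reporter CHO cells | Incubation: Overnight plating, 4 h compound 37 °C, 2 h substrate RT | Signal: FRET β-lactamase substrate fluorescence, excitation 405 nm, 460/535 nm emission ratio, background-subtracted | Compound: 4.5 µM final, single dose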
The depositor's hits bear a star; · = no result shown.

SMILES	M1 antag	S1P1 ag pot	M1 agonist	RORA act	SF1 activator	S1P3 agonist
N#Cc1c(NC(=O)COC(=O)C2CC3C=CC2C3)oc(-c2ccccc2)c1-c1ccccc1 (stereo not given)	0.00058	·	-0.039	-13	-10	·
CC(C)CNC(=O)c1cccc(NC(=O)c2ccc(NC(=O)c3ccco3)cc2)c1	1.4*	19	0.6	5	18	-1
CC1CCCC(C)N1c1nnc(N)s1 (stereo not given)	-0.092	10	-0.14	-7	-12	-2
O=C(c1ccc2c(c1)c(=O)oc1ccccc12)N1CCCCC1	0.47	-6	-0.71	50*	42	0
CN(C)/C=N/c1ncnc2c1cnn2-c1ccc(C(F)(F)F)cn1	0.29	-44	-0.21	-2	82*	-1
O=C(CN(Cc1cccs1)C(=O)CNC(=O)c1ccco1)NC1CCCCC1	0.15	2	-0.5	-10	1	-1
O=S1(=O)C=C(Sc2nc3ccccc3s2)c2ccccc21	-0.95	114*	-0.74	-88	-93	-2
N#CC1=C(N)N2C(=C(C#N)C1c1ccccc1)Sc1ccccc12 (stereo not given)	0.56	-10	26	-18	-2	-4
CCCCNC(=O)Nc1ccnn1C1CCCCC1	2.4*	·	-0.72	-10	5	·
c1ccc(Nc2nc(-c3cccnc3)cs2)nc1	0.66	21	-2.7*	52*	46	-1
CC(=O)Nc1nc(CC(C)C)cc(-c2ccco2)c1C#N	0.29	·	0.22	-11	1	0
COc1cc(C)c(C(C)C)cc1S(=O)(=O)n1cnc(C)c1	0.068	9	0.76	80*	15	-1
COC(=O)[C@@H](NC(=O)NC(C)CCc1ccccc1)C(C)C (stereo not given in full)	-0.26	14	0.18	-30	-11	-2
O=C(CSc1ncn[nH]1)Nc1ccccc1C(=O)O	-0.94	-18	0.04	-8	1	1
COc1cc(C(=O)OCn2nnc3ccccc3c2=O)cc(OC)c1OC	-0.18	·	0.69	0	4	·
COc1ccc(C(c2nnnn2C2CCCCC2)N2CCN(c3ccc(OC)cc3)CC2)cc1 (stereo not given)	0.18	-5	0.77	10	-19	-1
CN(C)c1cccc(C(=O)NC2CCCCCC2)c1	0.42	·	1.1	26	75*	-1
CC(C)(C)c1ccc(-c2nc(C#N)c(NCc3ccncc3)o2)cc1	-0.073	2	-0.53	60*	83*	-2
COC(=O)C1C(=O)c2c([nH]c(C(=O)OC3CCCC3)c2C)CC1C (stereo not given)	0.45	·	-0.29	49*	56*	·
COc1ccccc1-c1nc(-c2ccc(C)nc2OC)no1	-0.11	3	0.26	39	74*	2
O=C(c1cc2ccccc2o1)c1nc2c(n1O)CCCCC2	0.43	-20	-0.25	56*	44	-1
CCc1ccc(-c2nc(-c3ccncc3)no2)cc1	0.65	76*	0.2	-9	-8	-1
CCc1nnc(NC(=O)C2CC(=O)N(c3ccc(C)cc3)C2)s1 (stereo not given)	0.44	-6	-0.062	1	-7	0
Oc1ccc(-c2nc3cnccn3c2Nc2ccc3c(c2)OCCO3)cc1	-1.5	18	0.5	53*	27	-1
CCOC(=O)C1CCCN(Cc2nc(N)nc(Nc3ccc(Cl)cc3)n2)C1 (stereo not given)	-0.086	0	0.33	0	-4	-1
SMILES	M1 antag	S1P1 ag pot	M1 agonist	RORA act	SF1 activator	S1P3 agonist
Cc1csc(NC(=O)CSc2nnc(-c3ccco3)n2C)n1	0.29	-8	0.0057	-1	9	-2
CN(CCO)C(=O)CCC(=O)Nc1ccc(S(N)(=O)=O)cc1	-0.00031	-18	-0.66	-7	0	-1
Cc1cc(C)nc(-n2nc(C)c(Sc3ccc(F)cc3)c2N)n1	0.39	-74	0.038	33	40	60*
c1ccc(-c2ccc(-c3nc(-c4cccnc4)no3)cc2)cc1	-0.97	82*	-0.89	-3	1	-1
Cc1ccc(CS(=O)(=O)CCC(=O)NCc2ccc3c(c2)OCO3)cc1	0.29	10	0.2	-9	8	-1
Cn1c(=O)[nH]c(=O)c2[nH]c(CN3CCN(C(=O)c4ccco4)CC3)nc21	-0.34	-10	0.58	-1	-3	-1
O=C(CCSc1nnc2scc(-c3ccccc3)n12)NCc1ccc2c(c1)OCO2	-0.62	-38	2.5	3	8	0

Source: PubChem BioAssay (several laboratories)
